Measurements reported in PMC6500964 (Cancer Science, 2019).
“Also recorded” adds a separate entry of the source. Where two headings read alike, the source gives them in different places.

Columns and labels:
GLUT1 [1] = conditions: cited from earlier work
TE‐8 cells [2] = assay: WST‐8 cell proliferation assay; type: cell-based, human; conditions: for reduced the proliferation of TE‐8 cells by (average ± SD): compared with vehicle‐treated control cells
Procedure, shortened: (§1)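 Human ESCC cells, obtained from the Tohoku University or Riken cell banks and authenticated, were seeded at 1‐5 × 10³ cells per well and cultured overnight. They were then exposed for 48 h to the GLUT1-inhibitor test compound (prepared in DMSO), cisplatin, or both, with DMSO-only wells as control. Surviving cells were read by WST‐8 absorbance at 450 nm. Results are mean ± SD of n = 3 replicates, compared by Student's t‐test.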

TE‐11 cells [3] = assay: WST‐8 cell proliferation assay; type: cell-based, human; conditions: for reduced the proliferation of TE‐11 cells by (average ± SD): compared with vehicle‐treated control cells
Procedure, shortened: as §1

[4] = test system: human lung cancer xenografts; conditions: nude mouse, daily intraperitoneal injection of 10 mg/kg for 10 weeks; cited from earlier work
GLUT1 [5] = conditions: cited from earlier work; remark: listed apart in the source
TE‐11 cells [6] = conditions: read-out: cisplatin IC50 value, high GLUT1 expression, ref GSE36133 and the Genomics of Drug Sensitivity in Cancer; cited from earlier work
TE‐8 cells [7] = conditions: read-out: cisplatin IC50 value, low GLUT1 expression, ref GSE36133 and the Genomics of Drug Sensitivity in Cancer; cited from earlier work

In the case of `Oc1ccc(/C=C/c2cc(O)cc(O)c2)cc1` [resveratrol], the efficacy in vitro (GLUT1 [1]; 50 μmol/L) is listed as “shown efficacy in vitro”.

For `O=C(O)C(=O)CBr` [3‐bromopyruvate], the “proliferation of TE‐8 cells” value (TE‐8 cells [2]; 50 μmol/L, data not shown) was “inhibits the proliferation” and the “proliferation of TE‐11 cells” value (TE‐11 cells [3]; 50 μmol/L, data not shown) was “inhibits the proliferation”.

For `O=C(Oc1cccc(F)c1OC(=O)c1cccc(O)c1)c1cccc(O)c1` [WZB117], the efficacy in vitro (GLUT1 [1]; 30 μmol/L) is listed as “shown efficacy in vitro”, the blood glucose effect [4] is listed as “hyperglycemia” and the “lymphocyte and platelet counts” value [4] is listed as “aberrant lymphocyte and platelet counts”. The “reduction in the volume of human lung cancer xenografts” value [4] was over 70%.

For `Cc1c(NC(=O)c2cc(C(N)=O)nc3cc(F)ccc23)c(C(F)(F)F)nn1Cc1ccc(C#N)cc1` [BAY‐876], the “selectivity and affinity for GLUT1” value (GLUT1 [5]) is given as “high selectivity and affinity”, the “reduced the proliferation of TE‐8 cells by (average ± SD)” value (TE‐8 cells [2]; 0.025 nmol/L BAY‐876, 48 h) is given as 59.9% ± 4.9% and the “inhibition of proliferation of TE‐8 cells” value (TE‐8 cells [2]; 0.1 nmol/L BAY‐876, 48 h) is given as “almost complete inhibition; also recorded: strong anti–proliferative effect”. For the same compound, the “reduced the proliferation of TE‐11 cells by (average ± SD)” value (TE‐11 cells [3]; 0.025 nmol/L BAY‐876, 48 h) was 51.0% ± 8.2% and the “inhibition of proliferation of TE‐11 cells” value (TE‐11 cells [3]; 0.1 nmol/L BAY‐876, 48 h) was “almost complete inhibition; also recorded: strong anti–proliferative effect”.

In the case of `N.N.[Cl][Pt][Cl]` [cisplatin], the IC50 (TE‐11 cells [6]) is given as 20.4 µM, the “reduced the proliferation of TE‐8 cells by (average ± SD)” value (TE‐8 cells [2]; 0.5 μmol/L cisplatin, 48 h) is given as 79.9% ± 2.3% and the IC50 (TE‐8 cells [7]) is given as 10.1 µM. For the same compound, the “reduced the proliferation of TE‐11 cells by (average ± SD)” value (TE‐11 cells [3]; 0.5 μmol/L cisplatin, 48 h) was 46.0% ± 6.5% and the “effect of very low doses of cisplatin on proliferation” value (TE‐11 cells [3]; 0.2 and 0.4 μg/mL cisplatin, 48 h, TE11 cells transfected with GLUT1‐specific siRNA) was “strong inhibitory effect”.
